Results: ChEMBL document CHEMBL1141180, “Synthesis and antiviral activity of helioxanthin analogues” (J Med Chem, 2005)

test system: Human alphaherpesvirus 1; assay: Effective concentration to inhibit 50% of herpes simplex virus type 1 replication in a cell culture model; format: functional, organism-based; settings: not given

Going from `O=C1NCc2c1cc1ccc3c(c1c2-c1ccc2c(c1)OCO2)OCO3` to `CC(=O)NN1Cc2c(cc3ccc4c(c3c2-c2ccc3c(c2)OCO3)OCO4)C1=O`, the EC50 rises from 0.29 µM to 5 µM (17-fold).

`O=c1[nH][nH]c(=O)c2c(-c3ccc4c(c3)OCO4)c3c4c(cc(I)c3cc12)OCO4` and `O=C(O)c1cc2c(Br)cc3c(c2c(-c2ccc4c(c2)OCO4)c1CO)OCO3` cannot be ordered by EC50: > 40 µM for the first, > 50 µM for the second.

Compared with `CNC(=O)c1cc2ccc3c(c2c(-c2ccc4c(c2)OCO4)c1C(=O)O)OCO3`, `COC(=O)c1c(C(=O)O)cc2ccc3c(c2c1-c1ccc2c(c1)OCO2)OCO3` is higher in EC50: 12 µM for the first, > 50 µM for the second. The first is the more potent here.

`CC(=O)NN1C(=O)c2cc3ccc4c(c3c(-c3ccc5c(c3)OCO5)c2C1=O)OCO4` and `COC1=NC(=O)c2c1cc1ccc3c(c1c2-c1ccc2c(c1)OCO2)OCO3` cannot be ordered by EC50: > 40 µM for the first, > 50 µM for the second.

`COc1ccc(-c2c3c(cc4ccc5c(c24)OCO5)C(=O)NC3)cc1OC` gave an EC50 of 0.6 µM.

test system: Human alphaherpesvirus 2; assay: Effective concentration to inhibit 50% of herpes simplex virus type 2 replication in a cell culture model; format: functional, organism-based; settings: not given

First: O=C1NCc2c1cc1ccc3c(c1c2-c1ccc2c(c1)OCO2)OCO3
Second: CC(=O)NN1Cc2c(cc3ccc4c(c3c2-c2ccc3c(c2)OCO3)OCO4)C1=O
The EC50 of the first is 62-fold lower: 0.16 µM for the first, 10 µM for the second. The first is the more potent here.

`O=c1[nH][nH]c(=O)c2c(-c3ccc4c(c3)OCO4)c3c4c(cc(I)c3cc12)OCO4` and `O=C(O)c1cc2c(Br)cc3c(c2c(-c2ccc4c(c2)OCO4)c1CO)OCO3` cannot be ordered by EC50: > 40 µM for the first, > 50 µM for the second.

`CNC(=O)c1cc2ccc3c(c2c(-c2ccc4c(c2)OCO4)c1C(=O)O)OCO3` and `COC(=O)c1c(C(=O)O)cc2ccc3c(c2c1-c1ccc2c(c1)OCO2)OCO3` cannot be ordered by EC50: > 25 µM for the first, > 50 µM for the second.

`CC(=O)NN1C(=O)c2cc3ccc4c(c3c(-c3ccc5c(c3)OCO5)c2C1=O)OCO4` and `COC1=NC(=O)c2c1cc1ccc3c(c1c2-c1ccc2c(c1)OCO2)OCO3` cannot be ordered by EC50: > 40 µM for the first, > 50 µM for the second.

For `COc1ccc(-c2c3c(cc4ccc5c(c24)OCO5)C(=O)NC3)cc1OC`, the EC50 was 0.5 µM.

test system: Hepatitis B virus; assay: Effective concentration to inhibit 50% of hepatitis B virus replication in a cell culture model; format: functional, organism-based; settings: not given

Compared with `O=C1NCc2c1cc1ccc3c(c1c2-c1ccc2c(c1)OCO2)OCO3`, `CC(=O)NN1Cc2c(cc3ccc4c(c3c2-c2ccc3c(c2)OCO3)OCO4)C1=O` is higher in EC50: 0.08 µM for the first, > 20 µM for the second.

`O=c1[nH][nH]c(=O)c2c(-c3ccc4c(c3)OCO4)c3c4c(cc(I)c3cc12)OCO4` and `O=C(O)c1cc2c(Br)cc3c(c2c(-c2ccc4c(c2)OCO4)c1CO)OCO3` cannot be ordered by EC50: > 10 µM for the first, > 18 µM for the second.

`CNC(=O)c1cc2ccc3c(c2c(-c2ccc4c(c2)OCO4)c1C(=O)O)OCO3` and `COC(=O)c1c(C(=O)O)cc2ccc3c(c2c1-c1ccc2c(c1)OCO2)OCO3` cannot be ordered by EC50: > 10 µM for the first, > 20 µM for the second.

Going from `CC(=O)NN1C(=O)c2cc3ccc4c(c3c(-c3ccc5c(c3)OCO5)c2C1=O)OCO4` to `COC1=NC(=O)c2c1cc1ccc3c(c1c2-c1ccc2c(c1)OCO2)OCO3`, the EC50 rises from 1 µM to > 5 µM.

For `COc1ccc(-c2c3c(cc4ccc5c(c24)OCO5)C(=O)NC3)cc1OC`, the EC50 was > 10 µM.

test system: Hepatitis C virus; assay: Effective concentration to inhibit 50% of hepatitis C virus replication in a cell culture model; format: functional, organism-based, Hepacivirus hominis; settings: not given
How it was run: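 HCV replicon Huh-Luc/neo cells grown to confluence, then treated with varying drug concentrations in DMEM with 10% dFBS for 3 days. Medium was removed and cells lysed in passive lysis buffer, shaken 15 min at room temperature. Lysate was mixed with luciferase substrate and luminescence read immediately as the measure of replicon activity.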

Going from `O=C1NCc2c1cc1ccc3c(c1c2-c1ccc2c(c1)OCO2)OCO3` to `CC(=O)NN1Cc2c(cc3ccc4c(c3c2-c2ccc3c(c2)OCO3)OCO4)C1=O`, the EC50 rises from 1 µM to > 10 µM. The first is the more potent here.

Going from `O=c1[nH][nH]c(=O)c2c(-c3ccc4c(c3)OCO4)c3c4c(cc(I)c3cc12)OCO4` to `COC1=NC(=O)c2c1cc1ccc3c(c1c2-c1ccc2c(c1)OCO2)OCO3`, the EC50 rises from 10 µM to > 10 µM.

`CNC(=O)c1cc2ccc3c(c2c(-c2ccc4c(c2)OCO4)c1C(=O)O)OCO3` and `COC(=O)c1c(C(=O)O)cc2ccc3c(c2c1-c1ccc2c(c1)OCO2)OCO3` cannot be ordered by EC50: > 10 µM for the first, > 10 µM for the second.

First: CC(=O)NN1C(=O)c2cc3ccc4c(c3c(-c3ccc5c(c3)OCO5)c2C1=O)OCO4
Second: COc1ccc(-c2c3c(cc4ccc5c(c24)OCO5)C(=O)NC3)cc1OC
The EC50 of the first is higher: > 10 µM for the first, 3 µM for the second. The second is the more potent here.

test system: not listed separately; assay: Effective concentration to inhibit 50% of human immunodeficiency virus replication in a cell culture model; format: functional; settings: not given

`O=C1NCc2c1cc1ccc3c(c1c2-c1ccc2c(c1)OCO2)OCO3` and `CC(=O)NN1Cc2c(cc3ccc4c(c3c2-c2ccc3c(c2)OCO3)OCO4)C1=O` cannot be ordered by EC50: > 4 µM for the first, > 7 µM for the second.

`O=c1[nH][nH]c(=O)c2c(-c3ccc4c(c3)OCO4)c3c4c(cc(I)c3cc12)OCO4` and `O=C(O)c1cc2c(Br)cc3c(c2c(-c2ccc4c(c2)OCO4)c1CO)OCO3` cannot be ordered by EC50: > 2 µM for the first, > 50 µM for the second.

`CNC(=O)c1cc2ccc3c(c2c(-c2ccc4c(c2)OCO4)c1C(=O)O)OCO3` and `COC(=O)c1c(C(=O)O)cc2ccc3c(c2c1-c1ccc2c(c1)OCO2)OCO3` cannot be ordered by EC50: > 26 µM for the first, > 90 µM for the second.

`CC(=O)NN1C(=O)c2cc3ccc4c(c3c(-c3ccc5c(c3)OCO5)c2C1=O)OCO4` and `COC1=NC(=O)c2c1cc1ccc3c(c1c2-c1ccc2c(c1)OCO2)OCO3` cannot be ordered by EC50: > 100 µM for the first, > 100 µM for the second.

In the case of `COc1ccc(-c2c3c(cc4ccc5c(c24)OCO5)C(=O)NC3)cc1OC`, the EC50 is reported as > 16 µM.

test system: Human gammaherpesvirus 4; assay: Effective concentration to inhibit 50% of epstein Barr virus replication in a cell culture model; format: functional, organism-based; settings: not given

`O=C1NCc2c1cc1ccc3c(c1c2-c1ccc2c(c1)OCO2)OCO3` and `CC(=O)NN1Cc2c(cc3ccc4c(c3c2-c2ccc3c(c2)OCO3)OCO4)C1=O` are within 1.5-fold of each other in EC50: 11 µM for the first, 13 µM for the second.

`O=c1[nH][nH]c(=O)c2c(-c3ccc4c(c3)OCO4)c3c4c(cc(I)c3cc12)OCO4` and `O=C(O)c1cc2c(Br)cc3c(c2c(-c2ccc4c(c2)OCO4)c1CO)OCO3` cannot be ordered by EC50: > 20 µM for the first, > 20 µM for the second.

`CNC(=O)c1cc2ccc3c(c2c(-c2ccc4c(c2)OCO4)c1C(=O)O)OCO3` and `COC(=O)c1c(C(=O)O)cc2ccc3c(c2c1-c1ccc2c(c1)OCO2)OCO3` cannot be ordered by EC50: > 20 µM for the first, > 20 µM for the second.

`CC(=O)NN1C(=O)c2cc3ccc4c(c3c(-c3ccc5c(c3)OCO5)c2C1=O)OCO4` and `COC1=NC(=O)c2c1cc1ccc3c(c1c2-c1ccc2c(c1)OCO2)OCO3` cannot be ordered by EC50: > 20 µM for the first, > 20 µM for the second.

For `COc1ccc(-c2c3c(cc4ccc5c(c24)OCO5)C(=O)NC3)cc1OC`, the EC50 was > 20 µM.

test system: not listed separately; assay: Effective concentration to inhibit 50% of cytomegalovirus (CMV) replication in a cell culture model; format: functional; settings: not given

With `O=C(O)c1cc2c(Br)cc3c(c2c(-c2ccc4c(c2)OCO4)c1CO)OCO3` the EC50 was > 20 µM.

test system: CCRF-CEM; assay: Cytotoxicity against CEM cell lines of human; format: functional; settings: read-out: ID50 (the source's name)

Going from `O=C1NCc2c1cc1ccc3c(c1c2-c1ccc2c(c1)OCO2)OCO3` to `CC(=O)NN1Cc2c(cc3ccc4c(c3c2-c2ccc3c(c2)OCO3)OCO4)C1=O`, the IC50 rises from 4.5 µM to 40 µM (8.9-fold).

`O=c1[nH][nH]c(=O)c2c(-c3ccc4c(c3)OCO4)c3c4c(cc(I)c3cc12)OCO4` and `O=C(O)c1cc2c(Br)cc3c(c2c(-c2ccc4c(c2)OCO4)c1CO)OCO3` are within 1.5-fold of each other in IC50: 40 µM for the first, 46.5 µM for the second.

Going from `CNC(=O)c1cc2ccc3c(c2c(-c2ccc4c(c2)OCO4)c1C(=O)O)OCO3` to `COC(=O)c1c(C(=O)O)cc2ccc3c(c2c1-c1ccc2c(c1)OCO2)OCO3`, the IC50 rises from 29 µM to 74 µM (2.6-fold).

Compared with `CC(=O)NN1C(=O)c2cc3ccc4c(c3c(-c3ccc5c(c3)OCO5)c2C1=O)OCO4`, `COC1=NC(=O)c2c1cc1ccc3c(c1c2-c1ccc2c(c1)OCO2)OCO3` is higher in IC50: 93 µM for the first, > 100 µM for the second.

`COc1ccc(-c2c3c(cc4ccc5c(c24)OCO5)C(=O)NC3)cc1OC` gave an IC50 of 5 µM.

test system: MT2; assay: Cytotoxicity against MT-2 cell lines of human; format: functional; settings: read-out: ID50 (the source's name)

Going from `O=C1NCc2c1cc1ccc3c(c1c2-c1ccc2c(c1)OCO2)OCO3` to `CC(=O)NN1Cc2c(cc3ccc4c(c3c2-c2ccc3c(c2)OCO3)OCO4)C1=O`, the IC50 rises from 4 µM to 7 µM (1.8-fold).

`O=c1[nH][nH]c(=O)c2c(-c3ccc4c(c3)OCO4)c3c4c(cc(I)c3cc12)OCO4` and `O=C(O)c1cc2c(Br)cc3c(c2c(-c2ccc4c(c2)OCO4)c1CO)OCO3` are within 1.5-fold of each other in IC50: 35 µM for the first, 50 µM for the second.

First: CNC(=O)c1cc2ccc3c(c2c(-c2ccc4c(c2)OCO4)c1C(=O)O)OCO3
Second: COC(=O)c1c(C(=O)O)cc2ccc3c(c2c1-c1ccc2c(c1)OCO2)OCO3
The IC50 of the first is 3.5-fold lower: 26 µM for the first, 90 µM for the second.

`CC(=O)NN1C(=O)c2cc3ccc4c(c3c(-c3ccc5c(c3)OCO5)c2C1=O)OCO4` and `COC1=NC(=O)c2c1cc1ccc3c(c1c2-c1ccc2c(c1)OCO2)OCO3` cannot be ordered by IC50: > 100 µM for the first, > 100 µM for the second.

In the case of `COc1ccc(-c2c3c(cc4ccc5c(c24)OCO5)C(=O)NC3)cc1OC`, the IC50 is reported as 16 µM.
